Activity calls are given as the source filed them. No cut-off for these calls is given here.
Tests used:
[1] = tested on: MKN-74; experiment: Induction of autophagy in human MKN74 cells harboring ATG5 siRNA assessed as increase in LC3-2 expression at 0.5 uM by Western blot analysis; format: functional, cell-based
In short: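 MKN-74 cells transfected with ATG5 or negative-control siRNA for the indicated times, then 0.5 μM. ATG5, LC3 and p62 immunoblotted, with GAPDH loading control.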

[2] = tested on: MKN-74; experiment: Cytotoxicity against human MKN74 cells harboring siRNA assessed as reduction in cell viability at 0.5 uM by MTT assay; format: functional, cell-based
In short: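 MKN-74 cells transfected with ATG5-specific or negative-control siRNA for the indicated times, then treated with 0.5 μM. Viability read by MTT assay.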

[3] = biological target: Mitogen-activated protein kinase 3 (Homo sapiens) (UniProt P27361); experiment: Inhibition of wild-type human full length ERK1 (M1 to P379 residues) expressed in bacterial expression system at 1 uM by Kinomescan method relative to control
Chain of Mitogen-activated protein kinase 3 (Homo sapiens) (P27361 whole entry, the tested form may be a part): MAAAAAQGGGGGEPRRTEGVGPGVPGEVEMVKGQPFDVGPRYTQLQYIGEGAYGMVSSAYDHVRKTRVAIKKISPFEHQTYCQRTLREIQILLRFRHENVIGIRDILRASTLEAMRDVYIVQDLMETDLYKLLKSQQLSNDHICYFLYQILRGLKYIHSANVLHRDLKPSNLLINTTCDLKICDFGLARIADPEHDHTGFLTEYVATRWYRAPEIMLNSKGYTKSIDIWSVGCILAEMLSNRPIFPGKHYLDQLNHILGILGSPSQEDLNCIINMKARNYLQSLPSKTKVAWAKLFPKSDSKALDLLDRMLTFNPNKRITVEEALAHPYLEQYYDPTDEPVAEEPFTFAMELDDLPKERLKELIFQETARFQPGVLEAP
In short: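 KINOMEscan binding assays over a 100-kinase panel, with test compound at 1 μM. Results are given as % inhibition.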

[4] = Effect on Ras/Raf/MEK/ERK signaling in human MKN74 cells assessed as change in MEK1/2 expression at 0.5 uM measured up to 24 hrs by Western blot analysis; format: cell-based
In short: (§1)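 MKN-74 cells exposed to 0.5 μM for 0, 6, 12 and 24 h. Ras, Raf, p-MEK1/2, MEK1/2, p-JNK, JNK, p-p38 and p38 immunoblotted, with GAPDH as loading control.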

[5] = Tmax in Sprague-Dawley rat at 10 mg/kg, po by LC-MS analysis; format: ADME, organism-based; details: in vivo
In short: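 Two groups of rats (3 per group) received a single dose, either 1 mg/kg i.v. or 10 mg/kg p.o. Plasma concentrations were followed to derive Tmax, Cmax, T1/2, AUC and F. Data are from triple testing (± standard deviation).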

[6] = tested on: MKN-74; experiment: Induction of autophagy in human MKN74 cells assessed as increase in p62 degradation at 0.5 uM measured up to 24 hrs by Western blot analysis; format: functional, cell-based
In short: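 MKN-74 cells treated with 0.5 μM; LC3 (LC3-II) and p62 levels analyzed by immunoblotting.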

[7] = Effect on Ras/Raf/MEK/ERK signaling in human MKN74 cells assessed as change in JNK phosphorylation at Thr183/Tyr185 residue at 0.5 uM measured up to 24 hrs by Western blot analysis; format: cell-based; in short: as §1

Structure (SMILES): NC(=O)c1c(NC(=O)c2ccccc2Cl)sc2c1CCN(C(=S)Nc1ccccc1Cl)C2
- Activity [1]: inactive
- Activity [2]: Active
- inhibition [3]: 94%
- Activity [4]: inactive
- Tmax [5]: 45 min
- Activity [6]: Active
- Activity [7]: inactive

Reference: ChEMBL document CHEMBL4342467, “Discovery of a Novel Dual-Target Inhibitor of ERK1 and ERK5 That Induces Regulated Cell Death to Overcome Compensatory Mechanism in Specific Tumor Types” (J Med Chem, 2020)
